Source: ChEMBL document CHEMBL3593191, “Ethyl 2-((4-Chlorophenyl)amino)thiazole-4-carboxylate and Derivatives Are Potent Inducers of Oct3/4” (2015)
The source made the active and inactive calls. The rule behind the calls is not given here.

Tests used:
[1] = target: POU domain, class 5, transcription factor 1 (Homo sapiens) (UniProt Q01860); experiment: Activation of Oct3/4 (unknown origin) expressed in HEK293 cells after 72 hrs by luciferase reporter gene assay relative to control; format: cell-based
Chain of POU domain, class 5, transcription factor 1 (Homo sapiens) (Q01860 whole entry, the tested form may be a part): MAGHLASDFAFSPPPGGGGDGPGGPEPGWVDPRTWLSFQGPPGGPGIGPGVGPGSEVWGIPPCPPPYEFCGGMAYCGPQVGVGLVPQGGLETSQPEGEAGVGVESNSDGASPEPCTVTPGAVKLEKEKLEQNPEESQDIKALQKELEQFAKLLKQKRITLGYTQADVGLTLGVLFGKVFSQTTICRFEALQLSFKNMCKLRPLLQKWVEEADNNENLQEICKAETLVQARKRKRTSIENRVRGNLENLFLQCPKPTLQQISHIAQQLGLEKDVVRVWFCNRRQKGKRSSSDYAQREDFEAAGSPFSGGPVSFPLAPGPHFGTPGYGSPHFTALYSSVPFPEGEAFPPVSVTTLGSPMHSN
Outline: (§1)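 HEK293 cells stably carrying luciferase under a human Oct3/4 promoter (HEK-Oct3/4), or NCCIT cells lentivirally transduced with an Oct3/4 transcriptional response element reporter (NCCIT-Oct3/4, kept under 400 ng/mL puromycin). Cells seeded at 100,000/well for 24 h, then treated with compound. Lysed for 10 min at 37°C, luciferin/ATP mix added, read after 3 min. Signal given as percent of control cells; at least five independent experiments.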

[2] = target: POU domain, class 5, transcription factor 1 (Homo sapiens) (UniProt Q01860); experiment: Activation of Oct3/4 in human fibroblasts assessed as increase of Lin28 protein expression after 72 hrs by immunoblotting relative to control
Outline: (§2)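 Immunoblot. Compound-treated cells lysed in urea lysis buffer (6 M urea, 0.5% Triton X-100, protease/phosphatase inhibitors). 40 µg total protein run on 10% SDS-PAGE. Probed with Oct3/4, Nanog or Lin28 antibodies, with vinculin or β-actin as loading control. Primary antibody 1:1000 overnight at 4°C, secondary 1:10,000 for 1 h at RT; ECL detection.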

[3] = target: POU domain, class 5, transcription factor 1 (Homo sapiens) (UniProt Q01860); experiment: Activation of Oct3/4 (unknown origin) expressed in HEK293 cells assessed as […] of Rex1 gene expression after 72 hrs by RT-PCR analysis; format: cell-based
Outline: (§3)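 qRT-PCR of pluripotency-related genes in compound-treated HEK293 cells or primary human skin fibroblasts, against an endogenous control gene. Values normalized to DMSO-treated cells as mean ± SD of quadruplicates, representative of two independent experiments.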

[4] = target: POU domain, class 5, transcription factor 1 (Homo sapiens) (UniProt Q01860); experiment: Activation of Oct3/4 (unknown origin) expressed in HEK293 cells assessed as increase of Nanog gene expression after 72 hrs by RT-PCR analysis; format: cell-based; outline: as §3
[5] = target: POU domain, class 5, transcription factor 1 (Homo sapiens) (UniProt Q01860); experiment: Activation of Oct3/4 in human fibroblasts assessed as increase of Nanog gene expression after 48 hrs by RT-PCR analysis relative to control; outline: as §3
[6] = target: POU domain, class 5, transcription factor 1 (Homo sapiens) (UniProt Q01860); experiment: Activation of Oct3/4 (unknown origin) expressed in HEK293 cells at 20 uM after 72 hrs by luciferase reporter gene assay relative to control; format: cell-based; outline: as §1
[7] = target: POU domain, class 5, transcription factor 1 (Homo sapiens) (UniProt Q01860); experiment: Activation of Oct3/4 (unknown origin) expressed in HEK293 cells assessed as increase of Sox2 gene expression after 72 hrs by RT-PCR analysis; format: cell-based; outline: as §3
[8] = target: POU domain, class 5, transcription factor 1 (Homo sapiens) (UniProt Q01860); experiment: Activation of Oct3/4 in human fibroblasts assessed as co-expression of Oct3/4 and Sox2 after 5 days by immunocytochemistry analysis
Outline: (§4)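 Primary human fibroblasts seeded at 10,000 cells/well on Geltrex. After 24 h, treated for 5 days in DMEM/F12 with 20% knockout serum replacement, 10 ng/mL bFGF and 1 mM β-mercaptoethanol. Fixed in 4% PFA, blocked with 5% goat serum/0.3% Triton. Stained overnight at 4°C for Oct3/4 (1:400), Nanog (1:1000), Sox2 (1:100) or Klf4 (1:100), then Alexa 594/488 secondary for 1 h.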

[9] = target: POU domain, class 5, transcription factor 1 (Homo sapiens) (UniProt Q01860); experiment: Activation of Oct3/4 in human fibroblasts assessed as increase of Rex1 gene expression after 48 hrs by RT-PCR analysis relative to control; outline: as §3
[10] = target: POU domain, class 5, transcription factor 1 (Homo sapiens) (UniProt Q01860); experiment: Activation of Oct3/4 (unknown origin) expressed in human NCCIT cells at 20 uM after 2 hrs by luciferase reporter gene assay relative to control; format: cell-based
[11] = target: POU domain, class 5, transcription factor 1 (Homo sapiens) (UniProt Q01860); experiment: Activation of Oct3/4 in human fibroblasts assessed as increase of Lin28 gene expression after 48 hrs by RT-PCR analysis relative to control; outline: as §3
[12] = target: POU domain, class 5, transcription factor 1 (Homo sapiens) (UniProt Q01860); experiment: Activation of Oct3/4 (unknown origin) expressed in HEK293 cells assessed as increase of Lin28 gene expression after 72 hrs by RT-PCR analysis; format: cell-based; outline: as §3
[13] = target: POU domain, class 5, transcription factor 1 (Homo sapiens) (UniProt Q01860); experiment: Activation of Oct3/4 (unknown origin) expressed in human NCCIT cells at 5 uM after 72 hrs by luciferase reporter gene assay relative to control; format: cell-based
[14] = target: POU domain, class 5, transcription factor 1 (Homo sapiens) (UniProt Q01860); experiment: Activation of Oct3/4 (unknown origin) expressed in HEK293 cells at 40 uM after 72 hrs by luciferase reporter gene assay relative to control; format: cell-based; outline: as §1
[15] = target: POU domain, class 5, transcription factor 1 (Homo sapiens) (UniProt Q01860); experiment: Activation of Oct3/4 (unknown origin) transcriptional activity expressed in human NCCIT cells at 20 uM by luciferase reporter gene assay relative to control; format: cell-based; conditions: TDE = time-dependent effect; outline: as §1
HEK293 [16] = experiment: Increase of Oct3/4 expression in human HEK293 cells after 72 hrs by immunoblotting; format: functional, cell-based; outline: as §2
[17] = target: POU domain, class 5, transcription factor 1 (Homo sapiens) (UniProt Q01860); experiment: Activation of Oct3/4 (unknown origin) expressed in human HEK293 cells after 48 hrs by luciferase reporter gene assay relative to control; format: cell-based; outline: as §1
HEK293 [18] = experiment: Increase of Oct3/4 gene expression in human HEK293 cells after 72 hrs by RT-PCR analysis; format: functional, cell-based; outline: as §3
Fibroblast [19] = experiment: Induction of endogenous cellular parameters in human fibroblasts assessed as increase in ALP-FITC signal using propidium iodide staining after 5 days; format: functional, cell-based
[20] = target: POU domain, class 5, transcription factor 1 (Homo sapiens) (UniProt Q01860); experiment: Activation of Oct3/4 in human fibroblasts assessed as increase of Nanog protein expression after 72 hrs by immunoblotting relative to control; outline: as §2
Fibroblast [21] = experiment: Increase of Oct3/4 gene expression in human fibroblasts after 48 hrs by RT-PCR analysis relative to control; format: functional; outline: as §3
[22] = target: POU domain, class 5, transcription factor 1 (Homo sapiens) (UniProt Q01860); experiment: Activation of Oct3/4 (unknown origin) expressed in human NCCIT cells assessed as accumulation of Nanog after 72 hrs by immunoblotting; format: cell-based; outline: as §2
[23] = target: POU domain, class 5, transcription factor 1 (Homo sapiens) (UniProt Q01860); experiment: Activation of Oct3/4 (unknown origin) expressed in human HeLa cells assessed as accumulation of Nanog after 72 hrs by immunoblotting; format: cell-based; outline: as §2
[24] = target: POU domain, class 5, transcription factor 1 (Homo sapiens) (UniProt Q01860); experiment: Activation of Oct3/4 (unknown origin) transcriptional activity expressed in human NCCIT cells after 72 hrs by luciferase reporter gene assay relative to control; format: cell-based; outline: as §1
[25] = target: POU domain, class 5, transcription factor 1 (Homo sapiens) (UniProt Q01860); experiment: Activation of Oct3/4 (unknown origin) expressed in human HeLa cells after 72 hrs by luciferase reporter gene assay relative to control; format: cell-based
[26] = target: POU domain, class 5, transcription factor 1 (Homo sapiens) (UniProt Q01860); experiment: Activation of Oct3/4 in human fibroblasts assessed as repression of N-cadherin gene expression after 48 hrs by RT-PCR analysis relative to control; outline: as §3
[27] = target: POU domain, class 5, transcription factor 1 (Homo sapiens) (UniProt Q01860); experiment: Activation of Oct3/4 (unknown origin) expressed in HEK293 cells assessed as accumulation of Nanog after 72 hrs by immunoblotting; format: cell-based; outline: as §2
[28] = target: POU domain, class 5, transcription factor 1 (Homo sapiens) (UniProt Q01860); experiment: Activation of Oct3/4 in human fibroblasts assessed as co-expression of Nanog and Klf4 after 5 days by immunocytochemistry analysis; outline: as §4

Q: `CCCCNc1nc(C(=O)OCC)cs1` was tested. Which Activity [1] did it give?
A: inactive

Q: Which Activity [1] does the source give for `CCOC(=O)c1csc(NC(C)=O)n1` here?
A: inactive

Q: For `CCOC(=O)c1csc(Nc2ccc(Cl)c(Cl)c2)n1`, which Activity [1] is on record?
A: Active

Q: How did the Activity [1] turn out when `C=CCNc1nc(C(=O)OCC)cs1` was run?
A: inactive

Q: How did the Activity [1] turn out when `CCOC(=O)c1csc(Nc2cccc(F)c2)n1` was run?
A: Active

Q: `O=C(O)c1csc(Nc2cc(Cl)ccc2Cl)n1` was tested. Which Activity [1] did it give?
A: inactive

Q: For `CCOC(=O)c1csc(Nc2ccc(Nc3nc(C(=O)OCC)cs3)cc2)n1`, which Activity [1] is on record?
A: inactive

Q: Which Activity [1] does the source give for `CCOC(=O)c1csc(N)n1` here?
A: inactive

Q: With `O=C(O)c1csc(Nc2ccc(Cl)cc2)n1` as the compound, how does the Activity [1] read?
A: inactive

Q: For `CCOC(=O)c1csc(NCc2ccccc2)n1`, which Activity [1] is on record?
A: inactive

Q: For `CCOC(=O)c1csc(Nc2cccc(Cl)c2)n1`, which Activity [1] is on record?
A: Active

Q: What does the source list for `CCOC(=O)c1csc(Nc2ccc(Cl)cc2)n1`?
A: Activity [2]: Active; Activity [3]: Active; Activity [4]: Active; Activity [1]: Active; fold change (FC) [5]: 2; fold change (FC) [6]: 2; Activity [7]: Active; Activity [8]: Active; fold change (FC) [9]: 30; Activity [10]: Active; fold change (FC) [11]: 20; Activity [12]: inactive; Activity [13]: Active; fold change (FC) [14]: 3.5; Activity [15]: tde; Activity (HEK293 [16]): Dose-dependent effect; Activity [17]: inactive; Activity (HEK293 [18]): Active; Activity (Fibroblast [19]): Active; Activity [20]: Active; fold change (FC) (Fibroblast [21]): 15; Activity [22]: Active; Activity [23]: Dose-dependent effect; Activity [24]: Dose-dependent effect; fold change (FC) [24]: 4; Activity [25]: Dose-dependent effect; Activity [26]: Active; Activity [27]: Active; Activity [28]: Active

Q: Which Activity [1] does the source give for `O=C(O)c1csc(Nc2cccc(Cl)c2)n1` here?
A: inactive

Q: For `CCOC(=O)c1csc(Nc2ccccc2)n1`, which Activity [1] is on record?
A: Active

Q: How did the Activity [1] turn out when `CN(C)CCCNC(=O)c1csc(Nc2ccc(Cl)cc2)n1` was run?
A: inactive

Q: With `CCOC(=O)c1csc(Nc2ccc(Cl)cc2Cl)n1` as the compound, how does the Activity [1] read?
A: Active

Q: `O=C(O)c1csc(Nc2ccc(Cl)cc2Cl)n1` was tested. Which Activity [1] did it give?
A: inactive
